Measured values reported in ChEMBL document CHEMBL3085690, “Naturally occurring antimicrobial peptide OH-CATH30 selectively regulates the innate immune response to protect against sepsis” (J Med Chem, 2013).
The source made the active and inactive calls. The calls are words filed in the database; no cut-off is given here.

Target: Transcription factor p65 (Mus musculus) (UniProt Q04207)
Assay: Activation of NFkappaB p65 in mouse BMDM assessed as phosphorylation at 10 ug/ml after 15 to 30 mins by Western blotting
Summary of the method: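 BMDMs came from mouse bone marrow cultured in RPMI 1640 with 10% FCS and 20% L929-conditioned medium. After treatment, lysates were run on 10% SDS−PAGE, transferred to PVDF, blocked with 5% BSA, and probed for phospho-p65. Detection used an HRP anti-rabbit IgG secondary and chemiluminescence.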

Chain of Transcription factor p65 (Mus musculus) (Q04207 whole entry): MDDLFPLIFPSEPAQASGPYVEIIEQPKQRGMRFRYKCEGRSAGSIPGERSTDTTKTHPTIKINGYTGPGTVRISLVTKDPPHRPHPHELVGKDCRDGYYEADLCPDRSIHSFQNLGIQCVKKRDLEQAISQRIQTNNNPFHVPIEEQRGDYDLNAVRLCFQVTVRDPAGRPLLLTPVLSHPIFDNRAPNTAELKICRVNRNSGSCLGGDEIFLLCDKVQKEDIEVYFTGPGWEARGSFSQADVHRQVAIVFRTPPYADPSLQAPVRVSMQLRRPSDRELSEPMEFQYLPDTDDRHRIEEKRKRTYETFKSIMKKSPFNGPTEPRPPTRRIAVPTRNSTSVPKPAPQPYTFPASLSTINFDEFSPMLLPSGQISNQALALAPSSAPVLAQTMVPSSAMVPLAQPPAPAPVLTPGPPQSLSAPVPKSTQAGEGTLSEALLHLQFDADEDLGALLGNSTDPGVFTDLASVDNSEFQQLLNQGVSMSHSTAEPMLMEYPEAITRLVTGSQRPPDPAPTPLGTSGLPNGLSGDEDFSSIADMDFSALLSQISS

For `CC[C@H](C)[C@H](NC(=O)[C@H](CCCCN)NC(=O)[C@H](CCC(=O)O)NC(=O)[C@H](CCCCN)NC(=O)[C@H](CO)NC(=O)[C@H](CCCCN)NC(=O)[C@H](CCCNC(=N)N)NC(=O)[C@H](Cc1ccccc1)NC(=O)[C@H](Cc1ccccc1)NC(=O)[C@H](CC(=O)O)NC(=O)CNC(=O)[C@H](CC(C)C)NC(=O)[C@@H](N)CC(C)C)C(=O)NCC(=O)N[C@@H](CCCCN)C(=O)N[C@@H](CCC(=O)O)C(=O)N[C@@H](Cc1ccccc1)C(=O)N[C@@H](CCCCN)C(=O)N[C@@H](CCCNC(=N)N)C(=O)N[C@H](C(=O)N[C@H](C(=O)N[C@@H](CCC(N)=O)C(=O)N[C@@H](CCCNC(=N)N)C(=O)N[C@H](C(=O)N[C@@H](CCCCN)C(=O)N[C@@H](CC(=O)O)C(=O)N[C@@H](Cc1ccccc1)C(=O)N[C@@H](CC(C)C)C(=O)N[C@@H](CCCNC(=N)N)C(=O)N[C@@H](CC(N)=O)C(=O)N[C@@H](CC(C)C)C(=O)N[C@H](C(=O)N1CCC[C@H]1C(=O)N[C@@H](CCCNC(=N)N)C(=O)N[C@H](C(=O)N[C@@H](CCC(=O)O)C(=O)N[C@@H](CO)C(=O)O)[C@@H](C)O)C(C)C)[C@@H](C)CC)C(C)C)[C@@H](C)CC`, the Activity was “Active”.
